# Active and inactive are the calls of the source.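 The calls were made as follows, unless noted: active = fluorescence slope higher than the sample average by over 3 SD (cut at about -0.22 in these data, passing the limit was not always enough); inactive = the rest.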
# Experiments:
# [1] = inhibitors of TNFa-induced NFkB p65 translocation, primary screen, imaging, HUVEC, MLSMR starter and 10KST1 sets (AID 438;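 active = inhibition above 20% together with a positive visual image hit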;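 also: compound added about 3h40 before a 20 min TNFalpha stimulation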;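 as to inhibition: signal is the nuclear over cytoplasmic p65 intensity ratio per well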); conditions: HUVEC TNFa-induced p65 nuclear translocation; cell count: measured here: nuclei count (cytotoxicity indicator), at 2.08 µM; inhibition: at 2 µM, stronger effect = higher value, 0% TNFa-plus-vehicle, 100% no-TNFa wells
# [2] = reduction of polyQ htt aggregates in cells – imaging, exon1htt(103Q)mCFP cells, high-content imaging, primary screen (AID 483;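 active = visual image review flags a hit and inhibition of aggregation exceeds 20%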;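 also: compound exposure lasted 3 days before fixation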;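 as to nuclei count: percent of the per-plate median nuclei count of sample wells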); conditions: exon1htt(103Q)mCFP cell line, aggregate imaging, at 2 µM; inhibition of aggregation: stronger effect = higher value; nuclei count: measured here: cell count, toxicity
# [3] = endothelial E-selectin expression blockers – imaging, HUVEC, immunofluorescence, MLSMR starter and 10KST1 sets, primary screen (AID 487;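 active = visually confirmed hit in the image check and inhibition above 20%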;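 as to inhibition: signal is fraction of cell area covered by stained E-selectin grains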;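 as to nuclei count: 100% = median nuclei count of all wells on the same plate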); conditions: HUVEC TNFalpha-induced E-selectin immunofluorescence imaging, at 2 µM; inhibition: stronger effect = higher value; nuclei count: measured here: cell number, toxicity
# [4] = target: Voltage-gated potassium channel subunit beta-2 (Rattus norvegicus) (UniProt P62483); assay: inhibitors of rat Kvbeta2 reductase activity – biochemical, NADPH fluorescence, primary screen (AID 622); conditions: recombinant KvBeta, 4-cyanobenzaldehyde reduction, at 10 µM, stronger effect = higher value;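 also: slope of raw intensity against log time taken from 70 to 1610 s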
# Sequence of Voltage-gated potassium channel subunit beta-2 (Rattus norvegicus) (P62483 whole entry, looked up): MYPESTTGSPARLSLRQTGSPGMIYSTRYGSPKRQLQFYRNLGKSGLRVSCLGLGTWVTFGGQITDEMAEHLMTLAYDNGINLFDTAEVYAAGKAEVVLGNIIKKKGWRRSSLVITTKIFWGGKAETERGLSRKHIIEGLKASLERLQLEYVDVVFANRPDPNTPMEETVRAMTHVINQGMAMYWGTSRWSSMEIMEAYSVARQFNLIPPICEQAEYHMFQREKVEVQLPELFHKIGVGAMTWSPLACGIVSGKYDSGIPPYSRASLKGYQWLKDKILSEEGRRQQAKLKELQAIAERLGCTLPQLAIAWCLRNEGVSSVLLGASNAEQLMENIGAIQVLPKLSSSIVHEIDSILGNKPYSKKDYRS
# [5] = target: Voltage-gated potassium channel subunit beta-2 (Rattus norvegicus) (UniProt P62483); assay: enhancers of rat Kvbeta2 NADPH turnover – biochemical, NADPH fluorescence, primary screen (AID 623;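 active = NADPH fluorescence slope more negative than the mean of all samples by about 3 SD, 99.7% confidence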;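 also: fluorescence intensity change per second fitted from 20 to 320 s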); conditions: Recombinant KvBeta, NADPH fluorescence decrease slope, 10 min; at 10 µM; stronger effect = lower value
# [6] = target: Muscarinic acetylcholine receptor M4 (Homo sapiens) (UniProt P08173); assay: M4-linked GIRK flux change, two-sided – cell-based, HEK293 M4/GIRK, thallium flux, BTC-AM, M4 allosteric agonist project, primary screen (AID 625;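 active = fluorescence slope after compound addition differing from the mean of all tested samples at 99.7% confidence, mostly higher but some lower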;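 also: thallium influx through GIRK channels coupled to M4 in HEK293 cells with BTC-AM dye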); conditions: at 10 µM, actives lie on both sides
# Sequence of Muscarinic acetylcholine receptor M4 (Homo sapiens) (P08173 whole entry, looked up): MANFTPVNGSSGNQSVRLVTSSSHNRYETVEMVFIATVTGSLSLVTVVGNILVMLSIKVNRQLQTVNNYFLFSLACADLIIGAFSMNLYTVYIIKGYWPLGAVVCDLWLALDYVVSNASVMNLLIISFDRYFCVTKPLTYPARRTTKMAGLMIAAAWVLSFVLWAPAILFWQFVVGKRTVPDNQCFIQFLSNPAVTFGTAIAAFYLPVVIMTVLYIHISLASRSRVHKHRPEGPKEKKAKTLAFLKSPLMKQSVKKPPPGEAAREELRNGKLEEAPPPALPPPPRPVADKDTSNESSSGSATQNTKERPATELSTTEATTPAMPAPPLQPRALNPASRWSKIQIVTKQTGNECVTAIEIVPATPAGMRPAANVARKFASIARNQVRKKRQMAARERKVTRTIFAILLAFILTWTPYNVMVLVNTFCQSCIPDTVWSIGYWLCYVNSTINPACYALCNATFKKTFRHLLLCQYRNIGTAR
# Method in brief: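 Material: M4/GIRK1/GIRK2 stable HEK293 cell line. Medium: pH 7.3 thallium assay buffer. Dosing: single compound concentration, 10 µM final. Schedule: 1 h dye loading, 2 min kinetic read. Measured by: kinetic fluorescence with BTC-AM dye. Read-out: post-addition slope, 15–24 s, of baseline-normalized fluorescence. Benchmarks: carbachol and DMSO controls.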
# [7] = blockers of RIG-like receptor reporter activation – cell-based, Sendai virus stimulus, luciferase, 10K MLSCN set, TLR/RLR signaling modifier project, primary screen (AID 602276;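 active = inhibition at or above 50% at 10 µM; inactive = inhibition below 50%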;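 also: firefly luciferase from ISG56 promoter only with Renilla not read in this screen; 0% = Sendai virus plus DMSO and 100% = medium plus DMSO without virus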); conditions: HEK293 RL24 IRF3 luciferase reporter, at 10 µM, stronger effect = higher value
# [8] = TLR3 IRF3 reporter activation blockers – cell-based, poly I:C stimulus, luciferase, 10K MLSCN set, primary screen (AID 602277;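 active = inhibition of the reporter signal at or above 50%; inactive = inhibition below 50%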); conditions: HEK293-TLR3 RL24 IRF3 luciferase reporter, at 10 µM, stronger effect = higher value
SMILES,cell count [1],inhibition [1],inhibition of aggregation [2],nuclei count [2] [%],inhibition [3],nuclei count [3] [%],fluorescence slope [4],NADPH fluorescence slope [5],fluorescence slope [6],inhibition [7],inhibition [8]
CN(C)/C=c1\sc2c(C#N)cc(C(=O)c3ccc(Br)cc3)n2c1=O,398,8.6% (inactive),5.6% (inactive),102,0.2% (inactive),102,-0.439 (inactive),-5.9e-05 (inactive),-0.00984 (active),-3.73% (inactive),19.1% (inactive)
COCCCNC(=O)CCc1nc2cccnc2n1Cc1ccc(OC)cc1,462,4.3% (inactive),-13.4% (inactive),124,-16.4% (inactive),98.8,-0.286 (inactive),-2.5e-05 (inactive),0.006 (inactive),14.4% (inactive),1.17% (inactive)
CCOC(=O)c1sc2ncn(/N=C/N(C)C)c(=O)c2c1C,415,-2.7% (inactive),40.3% (active),72.6,20.9% (inactive),85.9,-0.385 (inactive),6.4e-06 (inactive),0.00524 (inactive),5.64% (inactive),6.76% (inactive)
Cn1c(CCCNC(=O)c2ccccc2)nc2ccccc21,761,-25.8% (inactive),-0.3% (inactive),104,-49.3% (inactive),131,-0.275 (inactive),-5.3e-05 (inactive),0.00743 (inactive),13.2% (inactive),1.35% (inactive)
O=S(=O)(NCC1CCCO1)c1ccc(S(=O)(=O)N2CCc3ccccc3C2)cc1 (stereo not drawn),685,-4.3% (inactive),-21.6% (inactive),97.8,-132% (inactive),140,-0.525 (inactive),-3.8e-05 (inactive),0.00466 (inactive),19.5% (inactive),19.5% (inactive)
CC(C)CCNC(=O)NC(=O)CSc1nnc(-c2ccccc2Br)o1,538,-16.6% (inactive),2% (inactive),104,-32.9% (inactive),125,-0.458 (inactive),2.9e-05 (inactive),0.0066 (inactive),-3.6% (inactive),20.3% (inactive)
O=C(CSc1nnc(Cn2nnc(-c3ccccc3)n2)n1-c1ccccc1)Nc1ccc(F)cc1,626,-9.3% (inactive),-10.3% (inactive),101,-114% (inactive),111,-0.573 (inactive),-6e-05 (inactive),0.00351 (inactive),10.9% (inactive),14.9% (inactive)
CS(=O)(=O)N1CCc2cc(C(=O)N3CCCCC3)ccc21,493,6.1% (inactive),0.6% (inactive),100,-8.3% (inactive),83.3,-0.494 (inactive),5.6e-05 (inactive),0.00629 (inactive),17.7% (inactive),18.6% (inactive)
